Reference: ChEMBL document CHEMBL1158511, “Tricyclic dihydroquinazolinones as novel 5-HT2C selective and orally efficacious anti-obesity agents” (Bioorg Med Chem Lett, 2010)

How the values were obtained:
Rattus norvegicus [1] = assay: Antiobesity activity in Sprague-Dawley rat assessed as reduction of body weight at 30 mg/kg, po after 4 days; type: functional; set-up: scale not given: the % may be the effect or the level left
Outline: (§1)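 Male Sprague–Dawley rats, about 240 g (n = 8), were dosed orally once daily for 4 days with compound or vehicle (14% propylene glycol, 1% tween, 85% water, v/v/v). Body weight, food and water intake were measured daily and compared with vehicle.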

[2] = AUC (0 to infinity) in Sprague-Dawley rat at 1 mg/kg, iv; type: ADME, organism-based; set-up: time infinity, dose 1 mg/kg, route intravenous; conditions: plasma
Outline: (§2)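 Male Sprague–Dawley rats were dosed at 1 mpk iv and po. Values are means of 3 animals per route.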

Rattus norvegicus [3] = organism: Rattus norvegicus; assay: Toxicity in Sprague-Dawley rat; type: organism-based; conditions: in vivo
[4] = Volume of distribution at steady state in Sprague-Dawley rat at 1 mg/kg, iv; type: ADME, organism-based; set-up: dose 1 mg/kg, route intravenous; conditions: in vivo, read-out: Vdss; outline: as §2
Rattus norvegicus [5] = assay: Antiobesity activity in Sprague-Dawley rat assessed as reduction of caloric intake at 30 mg/kg, po after 4 days; type: functional; set-up: scale not given: the % may be the effect or the level left; outline: as §1
[6] = Tmax in Sprague-Dawley rat at 10 mg/kg, po; type: ADME, organism-based; set-up: dose 10 mg/kg, route oral; conditions: in vivo
Outline: (§3)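 Male Sprague–Dawley rats were dosed po only at 1 or 10 mpk. Values are means of 2 animals. AUC was collected over 4 h. Plasma and total brain levels were taken at 4 h post dose.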

Cytochrome P450 2C19 = Cytochrome P450 2C19 (Homo sapiens, UniProt P33261); assay: Inhibition of CYP2C19; type: ADME
Sequence of Cytochrome P450 2C19 (P33261 whole entry): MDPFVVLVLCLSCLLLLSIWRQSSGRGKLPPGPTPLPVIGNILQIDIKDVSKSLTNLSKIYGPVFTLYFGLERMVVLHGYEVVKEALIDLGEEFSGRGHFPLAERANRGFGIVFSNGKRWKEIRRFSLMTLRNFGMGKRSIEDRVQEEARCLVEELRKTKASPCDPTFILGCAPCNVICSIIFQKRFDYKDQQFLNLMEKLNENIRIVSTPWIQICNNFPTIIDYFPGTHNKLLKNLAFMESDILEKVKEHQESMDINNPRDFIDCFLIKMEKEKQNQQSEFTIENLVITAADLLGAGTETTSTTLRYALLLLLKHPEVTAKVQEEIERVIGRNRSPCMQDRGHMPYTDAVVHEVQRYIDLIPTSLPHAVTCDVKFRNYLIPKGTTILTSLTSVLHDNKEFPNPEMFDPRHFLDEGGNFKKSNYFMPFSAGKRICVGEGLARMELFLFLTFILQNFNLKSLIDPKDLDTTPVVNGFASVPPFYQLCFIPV

[7] = AUC in Sprague-Dawley rat at 1 mg/kg, po after 4 hrs; type: ADME, organism-based; set-up: time < 4 hr, dose 1 mg/kg, route oral; conditions: plasma; outline: as §3
hERG = hERG (Homo sapiens, UniProt Q12809); assay: Inhibition of human ERG at 10 uM by patch clamp method
Sequence of hERG (Q12809 whole entry): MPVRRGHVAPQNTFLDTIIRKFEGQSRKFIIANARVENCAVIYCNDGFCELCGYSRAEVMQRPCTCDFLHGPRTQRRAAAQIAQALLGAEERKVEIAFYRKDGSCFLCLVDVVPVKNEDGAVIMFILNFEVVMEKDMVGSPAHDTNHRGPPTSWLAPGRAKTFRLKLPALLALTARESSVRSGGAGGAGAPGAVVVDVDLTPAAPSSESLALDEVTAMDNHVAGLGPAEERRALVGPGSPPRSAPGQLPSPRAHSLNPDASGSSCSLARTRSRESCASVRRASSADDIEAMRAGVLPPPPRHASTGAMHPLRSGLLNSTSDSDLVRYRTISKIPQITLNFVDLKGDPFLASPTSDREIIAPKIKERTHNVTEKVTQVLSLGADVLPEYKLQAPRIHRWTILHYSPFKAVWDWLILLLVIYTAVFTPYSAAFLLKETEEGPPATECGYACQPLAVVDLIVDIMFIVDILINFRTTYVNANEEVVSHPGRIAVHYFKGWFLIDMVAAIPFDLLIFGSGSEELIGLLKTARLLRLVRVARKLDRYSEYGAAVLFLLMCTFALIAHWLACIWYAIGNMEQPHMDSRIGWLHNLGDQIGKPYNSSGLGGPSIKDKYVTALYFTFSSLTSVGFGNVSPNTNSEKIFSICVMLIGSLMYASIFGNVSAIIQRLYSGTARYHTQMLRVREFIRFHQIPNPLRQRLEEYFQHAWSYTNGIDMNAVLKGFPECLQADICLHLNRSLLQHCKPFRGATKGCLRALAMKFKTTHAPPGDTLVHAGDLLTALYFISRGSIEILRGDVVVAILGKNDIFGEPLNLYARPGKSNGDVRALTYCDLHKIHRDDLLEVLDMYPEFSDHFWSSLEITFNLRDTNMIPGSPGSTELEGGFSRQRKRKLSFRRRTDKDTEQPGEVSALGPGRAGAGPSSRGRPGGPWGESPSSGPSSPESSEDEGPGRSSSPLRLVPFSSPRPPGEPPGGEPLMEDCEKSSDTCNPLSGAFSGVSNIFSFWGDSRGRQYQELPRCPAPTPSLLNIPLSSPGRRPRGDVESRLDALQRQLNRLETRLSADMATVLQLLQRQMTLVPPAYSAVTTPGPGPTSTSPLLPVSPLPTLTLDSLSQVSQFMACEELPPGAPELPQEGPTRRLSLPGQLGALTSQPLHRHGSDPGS

Brain [8] = assay: Drug level in Sprague-Dawley rat brain at 1 mg/kg, po after 4 hrs; type: ADME, organism-based; set-up: dose 1 mg/kg, route oral; conditions: in vivo; outline: as §3
CYP2C19 = CYP2C19 (Homo sapiens, UniProt P33261); assay: Inhibition of CYP2C19 at 10 uM; type: ADME
Sequence of CYP2C19 (P33261 whole entry): as the sequence (P33261 whole entry) above

[9] = AUC (0 to infinity) in Sprague-Dawley rat at 1 mg/kg, po; type: ADME, organism-based; set-up: time infinity, dose 1 mg/kg, route oral; conditions: plasma; outline: as §2
CYP2D6 = CYP2D6 (Homo sapiens, UniProt P10635); assay: Inhibition of CYP2D6 at 10 uM; type: ADME
Cytochrome P450 3A4 = Cytochrome P450 3A4 (Homo sapiens, UniProt P08684); assay: Inhibition of CYP3A4; type: ADME
Sequence of Cytochrome P450 3A4 (P08684 whole entry): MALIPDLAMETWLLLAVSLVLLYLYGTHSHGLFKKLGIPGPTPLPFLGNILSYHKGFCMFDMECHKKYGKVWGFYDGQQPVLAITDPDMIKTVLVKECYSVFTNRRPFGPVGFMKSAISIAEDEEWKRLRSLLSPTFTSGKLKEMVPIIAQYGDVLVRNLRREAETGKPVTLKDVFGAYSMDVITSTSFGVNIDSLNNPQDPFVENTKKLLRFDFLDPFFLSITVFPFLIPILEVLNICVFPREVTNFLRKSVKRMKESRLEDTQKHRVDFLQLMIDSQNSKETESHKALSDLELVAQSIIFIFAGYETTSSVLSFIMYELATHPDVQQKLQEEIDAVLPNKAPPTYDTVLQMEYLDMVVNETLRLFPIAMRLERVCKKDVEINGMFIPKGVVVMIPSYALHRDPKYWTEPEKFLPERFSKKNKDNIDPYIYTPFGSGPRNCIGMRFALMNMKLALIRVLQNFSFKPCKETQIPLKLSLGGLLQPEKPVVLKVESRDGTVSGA

[10] = Oral bioavailability in Sprague-Dawley rat at 1 mg/kg; type: ADME, organism-based; conditions: in vivo; outline: as §2
[11] = Cmax in Sprague-Dawley rat at 10 mg/kg, po; type: ADME, organism-based; set-up: dose 10 mg/kg, route oral; conditions: in vivo; outline: as §3
Cytochrome P450 2D6 = Cytochrome P450 2D6 (Homo sapiens, UniProt P10635); assay: Inhibition of CYP2D6; type: ADME
CYP2C9 = CYP2C9 (Homo sapiens, UniProt P11712); assay: Inhibition of CYP2C9 at 10 uM; type: ADME
Sequence of CYP2C9 (P11712 whole entry): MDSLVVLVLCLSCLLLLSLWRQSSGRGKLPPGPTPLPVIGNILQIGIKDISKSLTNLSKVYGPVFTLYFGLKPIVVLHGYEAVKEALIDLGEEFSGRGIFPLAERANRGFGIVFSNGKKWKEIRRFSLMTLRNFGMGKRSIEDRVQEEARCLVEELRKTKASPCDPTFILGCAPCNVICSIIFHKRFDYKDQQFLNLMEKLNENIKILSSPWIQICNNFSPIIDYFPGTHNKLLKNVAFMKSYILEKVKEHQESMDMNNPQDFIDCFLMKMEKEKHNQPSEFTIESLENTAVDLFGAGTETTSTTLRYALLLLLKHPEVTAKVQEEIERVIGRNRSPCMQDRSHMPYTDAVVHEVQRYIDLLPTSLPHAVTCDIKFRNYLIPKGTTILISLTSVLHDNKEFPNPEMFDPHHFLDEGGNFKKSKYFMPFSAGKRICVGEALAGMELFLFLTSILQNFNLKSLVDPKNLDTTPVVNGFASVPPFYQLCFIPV

[12] = target: T1, 5-hydroxytryptamine receptor 2C (Homo sapiens, UniProt P28335); assay: Displacement of [125I]DOI from human recombinant 5HT2C receptor expressed in HEK293E cells; type: cell-based
T1 sequence (P28335 whole entry): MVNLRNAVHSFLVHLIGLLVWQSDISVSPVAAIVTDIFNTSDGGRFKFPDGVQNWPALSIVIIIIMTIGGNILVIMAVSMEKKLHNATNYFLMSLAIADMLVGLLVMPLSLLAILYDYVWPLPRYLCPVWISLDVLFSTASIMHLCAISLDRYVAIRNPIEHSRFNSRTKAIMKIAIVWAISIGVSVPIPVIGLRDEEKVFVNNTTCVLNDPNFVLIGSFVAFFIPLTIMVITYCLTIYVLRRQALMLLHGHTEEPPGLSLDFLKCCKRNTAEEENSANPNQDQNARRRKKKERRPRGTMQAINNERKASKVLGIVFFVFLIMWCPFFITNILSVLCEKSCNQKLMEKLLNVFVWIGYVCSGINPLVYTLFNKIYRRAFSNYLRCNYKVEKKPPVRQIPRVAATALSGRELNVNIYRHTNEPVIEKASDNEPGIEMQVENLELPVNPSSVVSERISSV
Outline: (§4)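 Radioligand binding with [125I]DOI at the human 5-HT2C or 5-HT2A receptor. Ki is the mean of ≥2 independent 12-point dose-response curves (n ≥4 where SD is given).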

Brain [13] = assay: Drug level in Sprague-Dawley rat brain at 10 mg/kg, po after 4 hrs; type: ADME, organism-based; set-up: dose 10 mg/kg, route oral; conditions: in vivo; outline: as §3
Rattus norvegicus [14] = assay: Antiobesity activity in Sprague-Dawley rat assessed as reduction of food intake at 10 mg/kg, po after 20 hrs; type: functional; set-up: scale not given: the % may be the effect or the level left
[15] = Plasma concentration in Sprague-Dawley rat at 10 mg/kg, po after 4 hrs; type: ADME, organism-based; set-up: dose 10 mg/kg, route oral; outline: as §3
[16] = target: T2, 5-hydroxytryptamine receptor 2A (Homo sapiens, UniProt P28223); assay: Displacement of [125I]DOI from human recombinant 5HT2A receptor expressed in HEK293E cells; type: cell-based; outline: as §4
T2 sequence (P28223 whole entry): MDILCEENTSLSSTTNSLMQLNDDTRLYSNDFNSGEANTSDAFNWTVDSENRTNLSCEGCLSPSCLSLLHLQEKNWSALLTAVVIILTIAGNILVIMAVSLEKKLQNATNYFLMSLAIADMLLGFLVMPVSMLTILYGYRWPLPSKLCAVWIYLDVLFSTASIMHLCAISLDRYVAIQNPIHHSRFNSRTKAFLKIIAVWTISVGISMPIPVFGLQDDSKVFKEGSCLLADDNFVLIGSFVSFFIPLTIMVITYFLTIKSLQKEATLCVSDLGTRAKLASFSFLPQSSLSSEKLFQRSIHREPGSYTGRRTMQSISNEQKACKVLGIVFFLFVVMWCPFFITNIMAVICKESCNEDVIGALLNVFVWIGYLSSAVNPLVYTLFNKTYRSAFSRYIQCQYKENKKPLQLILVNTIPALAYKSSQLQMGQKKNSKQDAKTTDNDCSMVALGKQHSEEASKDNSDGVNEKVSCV

[17] = Clearance in Sprague-Dawley rat at 1 mg/kg, iv; type: ADME, organism-based; set-up: dose 1 mg/kg, route intravenous; conditions: in vivo; outline: as §2
[18] = Half life in Sprague-Dawley rat at 1 mg/kg, iv; type: ADME, organism-based; set-up: dose 1 mg/kg, route intravenous; conditions: in vivo; outline: as §2
[19] = target: T1, 5-hydroxytryptamine receptor 2C; assay: Agonist activity at human recombinant 5HT2C receptor expressed in HEK293E cells by FLIPR assay; type: functional, cell-based
Outline: (§5)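 Calcium mobilization measured by FLIPR in HEK293E cells expressing human 5-HT2A, 5-HT2B or 5-HT2C receptor. Values are means of ≥2 independent 12-point dose-response curves (n ≥4 where SD is given). mCPP is the positive control.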

[20] = Plasma concentration in Sprague-Dawley rat at 1 mg/kg, po after 4 hrs; type: ADME, organism-based; set-up: dose 1 mg/kg, route oral; outline: as §3
CYP3A4 = CYP3A4 (Homo sapiens, UniProt P08684); assay: Inhibition of CYP3A4 at 10 uM; type: ADME
Sequence of CYP3A4 (P08684 whole entry): as the sequence (P08684 whole entry) above

[21] = Tmax in Sprague-Dawley rat at 1 mg/kg, po; type: ADME, organism-based; set-up: dose 1 mg/kg, route oral; conditions: in vivo; outline: as §3
CYP1A2 = target: T3, CYP1A2 (Homo sapiens, UniProt P05177); assay: Inhibition of CYP1A2 at 10 uM; type: ADME
T3 sequence (P05177 whole entry): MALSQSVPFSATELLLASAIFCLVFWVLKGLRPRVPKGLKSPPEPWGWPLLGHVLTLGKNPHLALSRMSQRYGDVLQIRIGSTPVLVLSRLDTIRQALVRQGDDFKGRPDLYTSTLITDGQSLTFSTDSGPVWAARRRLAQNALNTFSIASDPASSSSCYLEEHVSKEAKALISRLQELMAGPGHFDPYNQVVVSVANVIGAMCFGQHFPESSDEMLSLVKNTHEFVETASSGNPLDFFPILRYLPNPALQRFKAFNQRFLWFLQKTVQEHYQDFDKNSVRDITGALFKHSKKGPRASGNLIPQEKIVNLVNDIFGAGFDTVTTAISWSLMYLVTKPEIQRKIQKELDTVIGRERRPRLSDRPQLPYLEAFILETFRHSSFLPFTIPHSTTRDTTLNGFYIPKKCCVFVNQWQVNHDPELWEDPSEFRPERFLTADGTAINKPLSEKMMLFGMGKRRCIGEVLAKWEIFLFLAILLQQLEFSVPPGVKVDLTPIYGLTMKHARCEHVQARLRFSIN

[22] = target: T4, 5-hydroxytryptamine receptor 2B (Homo sapiens, UniProt P41595); assay: Agonist activity at human recombinant 5HT2B receptor expressed in HEK293E cells by FLIPR assay; type: functional, cell-based; outline: as §5
T4 sequence (P41595 whole entry): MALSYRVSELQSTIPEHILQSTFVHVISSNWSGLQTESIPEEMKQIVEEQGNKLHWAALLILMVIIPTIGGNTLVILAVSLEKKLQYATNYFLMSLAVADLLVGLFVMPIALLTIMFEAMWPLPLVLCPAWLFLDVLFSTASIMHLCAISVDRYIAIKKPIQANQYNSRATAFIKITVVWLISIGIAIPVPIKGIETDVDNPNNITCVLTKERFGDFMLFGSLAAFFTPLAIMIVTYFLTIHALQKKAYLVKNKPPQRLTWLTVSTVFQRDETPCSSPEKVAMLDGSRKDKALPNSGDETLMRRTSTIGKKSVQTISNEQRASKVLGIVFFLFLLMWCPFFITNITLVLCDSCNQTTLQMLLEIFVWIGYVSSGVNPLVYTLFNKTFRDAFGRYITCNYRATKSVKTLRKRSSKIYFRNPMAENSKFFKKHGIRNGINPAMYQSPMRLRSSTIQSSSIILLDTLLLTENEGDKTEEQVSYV

[23] = Half life in Sprague-Dawley rat at 1 mg/kg, po; type: ADME, organism-based; set-up: dose 1 mg/kg, route oral; conditions: in vivo; outline: as §2
[24] = target: T2, 5-hydroxytryptamine receptor 2A; assay: Agonist activity at human recombinant 5HT2A receptor expressed in HEK293E cells by FLIPR assay; type: functional, cell-based; outline: as §5
Cytochrome P450 2C9 = Cytochrome P450 2C9 (Homo sapiens, UniProt P11712); assay: Inhibition of CYP2C9; type: ADME
Sequence of Cytochrome P450 2C9 (P11712 whole entry): as the sequence (P11712 whole entry) above

[25] = Cmax in Sprague-Dawley rat at 1 mg/kg, po; type: ADME, organism-based; set-up: dose 1 mg/kg, route oral; conditions: in vivo; outline: as §3
Cytochrome P450 1A2 = target: T5, Cytochrome P450 1A2 (Homo sapiens, UniProt P05177); assay: Inhibition of CYP1A2; type: ADME
T5 sequence (P05177 whole entry): T3 sequence (P05177 whole entry)

[26] = AUC in Sprague-Dawley rat at 10 mg/kg, po after 4 hrs; type: ADME, organism-based; set-up: time < 4 hr, dose 10 mg/kg, route oral; conditions: plasma; outline: as §3
[27] = target: T4, 5-hydroxytryptamine receptor 2B; assay: Displacement of [3H]LSD from human recombinant 5HT2B receptor expressed in HEK293E cells

Compound: Cc1cccc2c1C(=O)NC1CNCCN21 (single isomer, unassigned; (+))
- Activity (Rattus norvegicus [1]): 4.1%
- AUC(0-inf) [2]: 2.34 µM·h
- Activity (Rattus norvegicus [3]): Non-toxic
- Vd [4]: 1.3 L/kg
- Activity (Rattus norvegicus [5]): 16%
- Tmax [6]: 30 min
- IC50 (Cytochrome P450 2C19): > 40000 nM
- AUC at 4 h [7]: 1.04 µM·h
- inhibition at 10 µM (hERG): 37%
- Drug uptake (Brain [8]): 326 nmol/kg
- inhibition at 10 µM (CYP2C19): > 50%
- AUC(0-inf) [9]: 1.15 µM·h
- inhibition at 10 µM (CYP2D6): > 50%
- IC50 (Cytochrome P450 3A4): > 40000 nM
- bioavailability [10]: 49%
- Cmax [11]: 5380 nM
- IC50 (Cytochrome P450 2D6): > 40000 nM
- inhibition at 10 µM (CYP2C9): > 50%
- Ki [12]: 89 nM
- Drug uptake (Brain [13]): 3010 nmol/kg
- Activity (Rattus norvegicus [14]): 22%
- concentration at 4 h [15]: 2120 nM
- Ki [16]: 229 nM
- clearance [17]: 27 mL/min/kg
- half-life [18]: 54 min
- EC50 [19]: 45 nM
- concentration at 4 h [20]: 219 nM
- inhibition at 10 µM (CYP3A4): > 50%
- Tmax [21]: 60 min
- inhibition at 10 µM (CYP1A2): > 50%
- EC50 [22]: > 10000 nM
- half-life [23]: 150 min
- EC50 [24]: > 10000 nM
- IC50 (Cytochrome P450 2C9): > 40000 nM
- Cmax [25]: 293 nM
- IC50 (Cytochrome P450 1A2): > 40000 nM
- AUC at 4 h [26]: 1.24 µM·h
- Ki [27]: 8.6 nM
